From ChEMBL document CHEMBL1128226, “Phosphinyl acid-based bisubstrate analog inhibitors of Ras farnesyl protein transferase” (J Med Chem, 1995) come the findings set out here.

Structures are written as SMILES.

Experiment [1] concerns the target T1, Protein farnesyltransferase (Homo sapiens, UniProt P49354+P49356). Nature of the experiment: Inhibition of Ras Farnesyltransferase enzyme from pig brain. On the set-up: species or system Sus scrofa. Conditions: target entry is the homologue from another species; read-out: I50. An outline of the steps:
(§1)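 Pig brain FPT purified about 2000-fold over crude cytosol. Reaction contains 1 μM [3H]FPP, 7 μM recombinant p21 H-Ras (E. coli, partially purified), 25 mM MgCl2, 10 mM DTT and 100 mM HEPES 7.4, with inhibitor usually 360 to 0.02 μM. Run 1 h at 37 °C, then SDS/TCA precipitation, filtration and scintillation counting. Triplicate points; IC50 from % control vs log concentration; each compound tested at least twice.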

In experiment [2] the target is Geranylgeranyl transferase type I (Homo sapiens, UniProt P49354+P53609). Nature of the experiment: Inhibition of Geranylgeranyl transferase type I from porcine brain tissue. The arrangement: species or system Sus scrofa. As to conditions: target entry is the homologue from another species; read-out: I50. In short, it runs like this: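 Porcine brain GGT-I, partially purified; substrates 12 μM bacterially expressed p21 rasCVLL and 0.5 μM [3H]GGPP (19.3 Ci/mmol), with 10 mM DTT, 5 mM MgCl2, 5 μM ZnCl2, 100 mM HEPES pH 7.4. Incubated 1 h at 37 °C. Protein precipitated with SDS/TCA, filtered, radioactivity counted. Triplicates, SEM reported; IC50 determined.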

For experiment [3], the target named is T1, Protein farnesyltransferase. Kind of experiment: Inhibition of Ras Farnesyltransferase obtained from pig brain; 'a' indicates prodrug. Conditions: target entry is the homologue from another species. On the set-up: species or system Sus scrofa. In short, it runs like this: as §1
In experiment [4] the test system is Geranylgeranyl transferase type I (Sus scrofa). Nature of the experiment: Inhibition of Geranylgeranyl transferase type I from porcine brain tissue; 'a' indicates prodrug.
Experiment [5] concerns the target T1, Protein farnesyltransferase. Kind of experiment: Inhibition of Ras Farnesyltransferase from pig brain. The arrangement: species or system Sus scrofa. As to conditions: target entry is the homologue from another species; read-out: I50. In short, it runs like this: as §1

Consider `CSCC[C@H](NC(=O)[C@@H](NC(=O)[C@@H](NC(=O)COP(=O)(O)C/C=C(\C)CC/C=C(\C)CCC=C(C)C)C(C)C)C(C)C)C(=O)O`, for which the IC50 was determined as 0.0062 µM in experiment [1] and 10 µM in experiment [2].

With `COC(=O)[C@H](CCSC)NC(=O)[C@@H](NC(=O)[C@@H](NC(=O)COP(=O)(O)C/C=C(\C)CC/C=C(\C)CCC=C(C)C)C(C)C)C(C)C`, the I50 result in experiment [3] is “Prepared and evaluated as prodrugs”; in experiment [4], “Prepared and evaluated as prodrugs”.

Take `CSCC[C@H](NC(=O)[C@@H](NC(=O)[C@@H](NC(=O)CCP(=O)(O)C/C=C(\C)CC/C=C(\C)CCC=C(C)C)C(C)C)C(C)C)C(=O)O`: the results for the IC50 in experiment [5] and in experiment [2] were 0.006 µM and 21 µM, respectively.

Consider `COC(=O)[C@H](CCSC)NC(=O)[C@@H](NC(=O)[C@@H](NC(=O)CCP(=O)(O)C/C=C(\C)CC/C=C(\C)CCC=C(C)C)C(C)C)C(C)C`, for which the I50 result in experiment [3] was “Prepared and evaluated as prodrugs”; in experiment [4], “Prepared and evaluated as prodrugs”.

As for `CC(C)=CCC/C(C)=C/CC/C(C)=C/CP(=O)(O)OCC(=O)N[C@H](C(=O)N[C@@H](CC(C)C)C(=O)N[C@@H](CO)C(=O)O)C(C)C`, the values for the IC50 in experiment [1] and in experiment [2] were 0.06 µM and 59 µM, respectively.
